Assay results from ChEMBL document CHEMBL1138782, “Toward a novel metal-based chemotherapy against tropical diseases. 7. Synthesis and in vitro antimalarial activity of new gold-chloroquine complexes” (J Med Chem, 2004).

Test system: Cell line
Assay: Parasitaemia for Plasmodium falciparum in human erythrocytes after 3 hrs incubation with 100 uM compound
Type: functional
Summary of the method: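 Uninfected RBCs preincubated 3 h at 37 °C with 100 µM compound, washed in RPMI medium, then placed 6 h with RBCs carrying 44–48 h schizonts of synchronized K1 culture (plasmagel and sorbitol synchronization); reinvasion read as resulting parasitemia (%).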

CCN(CC)CCCC(C)Nc1ccnc2cc(Cl)ccc12.O=P(O)(O)O.O=P(O)(O)O (stereo unspecified) [CHLOROQUINE PHOSPHATE]
Parasitemia: 5.67%
